Screens from PubChem.
Only some compounds are listed: those with a hit (about 2.3% of all), similar ones and a draw of the others.
Glyco luc inh: blocks N-linked glycosylation in D54 reporter cells. 360,000 tested, 0.23% active. D54 ERlucT glycosylation luciferase reporter, 24 h; percent of 100 nM tunicamycin response. reporter increase, % at 12.5 µM;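 active = mean luciferase reporter signal, scaled so untreated is 0 and the glycosylation-blocking control 100, at or above a set limit in every replicate; inconclusive = mean reaches the limit but not every replicate does; inactive = mean below the limit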;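 also: luciferase carries N-glycosylation sites so blocking glycosylation raises the light; 0% = median of neutral control wells and 100% = median of 100 nM tunicamycin wells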
PAX8 inh HTS: lowers PAX8-driven luciferase in RMG-I cells | 360,000 tested, 1.2% active | AID 652154 | inhibition, % at 12.6 µM | RMG-I TPO-luciferase reporter, SteadyGlo, 24 h;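 active = mean replicate inhibition at least 60% with every replicate also reaching 60%; inconclusive = only one of the two criteria is met; inactive = mean below 60% and not all replicates reaching 60%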;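 also: luciferase light reporting Pax8 driven TPO promoter activity; plate controls were median of neutral control wells for no effect and mitoxantrone controls for full effect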
Arrestin-AP2 inh: inhibitors of human beta-arrestin and AP2 interaction. FITC-arrestin peptide / GST-AP2 beads, flow cytometry; AP2 beta2 appendage carries R879A mutation. inhibition, % at 10 µM. 340,000 tested, 0.31% active. AID 504490;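 active = inhibition above a set limit, near 3 SD of compounds lacking own fluorescence, cut at about 54% in these data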;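 also: plate controls were DMSO wells for no effect and 5 µM unlabelled arrestin peptide for full effect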
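Material – AP2 appendage R879A on GSH beads · Buffer or medium – PBS with 0.05% Tween 20 and 0.1% BSA · Probe or stimulus – fluorescein-tagged arrestin peptide at 50 nM final · Incubation – compound with beads 12 min RT, then probe 1 h RT · Detection – high-throughput flow cytometry of beads, ex 488, em 535 nm · Evaluation – percent response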
HIV Env fusion: HIV envelope-mediated fusion inhibition; HeLa-JRFL Env/CEM21 cell fusion, luciferase; inhibition, % at 12.3 µM; 360,000 tested, 1.1% active; AID 651610;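 active = mean replicate inhibition score of at least 50 and every replicate individually at or above 50; inconclusive = only one of the two criteria met; inactive = mean below 50 and not all replicates reaching 50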;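 also: 0% = plate neutral controls and 100% = maraviroc near 300 nM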
PfHsp90 set2: inhibits growth of yeast expressing Plasmodium falciparum Hsp90; 310,000 tested, 0.32% active; inhibition, % at 9.4 µM; AID 504621; S. cerevisiae expressing PfHsp90, BacTiter-Glo ATP, 48 h; yeast lacking PDR1 and PDR3 efflux regulators;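 active = every replicate shows inhibition above about 80%, whatever the replicate mean, limit read from the data; inconclusive = mean inhibition reaches the set limit but some replicate falls short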;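 also: 0% = DMSO neutral controls and 100% = 20 µM radicicol positive controls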
Rtt109 HAT inh: inhibitors of Candida albicans Rtt109/Vps75 histone acetyltransferase. purified Rtt109/Vps75, ThioGlo CoA-SH fluorescence, 4 h. inhibition, % at 34.9 µM. 330,000 tested, 0.16% active. AID 540336;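 active = inhibition of at least 50% in every replicate; inconclusive = best replicate reaches 50% inhibition but some replicates fall short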
Target sequence (Q5AAJ8 whole entry, looked up): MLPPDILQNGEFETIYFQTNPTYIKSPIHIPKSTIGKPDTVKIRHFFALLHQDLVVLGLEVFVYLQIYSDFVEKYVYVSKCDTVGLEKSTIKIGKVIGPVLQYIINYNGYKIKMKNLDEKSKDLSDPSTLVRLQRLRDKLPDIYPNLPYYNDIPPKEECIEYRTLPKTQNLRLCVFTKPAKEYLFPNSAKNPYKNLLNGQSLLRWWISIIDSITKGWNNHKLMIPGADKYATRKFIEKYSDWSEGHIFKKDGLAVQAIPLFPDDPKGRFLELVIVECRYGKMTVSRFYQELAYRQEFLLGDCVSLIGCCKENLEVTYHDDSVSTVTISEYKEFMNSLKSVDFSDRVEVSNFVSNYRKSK
* marks the source's active call; other numbers are inactive results; i = inactive; ? = inconclusive; . = no result given; + = active, no number; [ ] = another dose, or the depositor's remark.

SMILES | Glyco luc inh | PAX8 inh HTS | Arrestin-AP2 inh | HIV Env fusion | PfHsp90 set2 | Rtt109 HAT inh
CC(=O)c1ccccc1OC(=O)c1ccc([N+](=O)[O-])o1 | 3 | 15 | 16 | -3 | 9 | 58*
COc1cc(NC(C)CCCN)c2ncccc2c1 (stereo not drawn) | 3 | 66* | 8 | . | 9 | ?
COc1ccc(NC(=O)N(C)C[C@@H]2Oc3c(NS(=O)(=O)c4ccc(OC)cc4)cccc3C(=O)N([C@H](C)CO)C[C@H]2C)cc1 | . | 2 | . | -27[16.7 µM] | . | .
Cc1ccc(S(=O)(=O)Nc2ccc3c(c2)C(=O)N([C@H](C)CO)C[C@H](C)[C@@H](CN(C)Cc2ccc(Cl)c(Cl)c2)OCCCC[C@H](C)O3)cc1 | . | 66* | . | -14[16.7 µM] | . | .
O=C(Nc1ccc2c(c1)[C@H]1C[C@H](CC(=O)N3CCCCC3)O[C@@H](CO)[C@H]1O2)c1ccc2c(c1)OCO2 | . | 3 | . | 26[16.7 µM] | . | .
COc1ccc(C(=O)Nc2nc3ccccc3s2)c(OC)c1 | -20 | 106* | -2 | 79* | 58 | -7
C(=NNc1ccc2ccccc2n1)c1ccccn1 | -19 | 102* | . | 17 | . | .
Clc1ccc(OCc2nnc(SCc3nc4ccccc4[nH]3)n2Cc2ccco2)cc1 | -6 | 45 | -4 | 56* | . | .
Oc1cccc(Nc2c3ccccc3nc3ccccc23)c1 | 62* | -25 | 22 | -27 | 2 | -1
C[C@@H]1CCCCO[C@@H](CN(C)Cc2ccc(C(F)(F)F)cc2)[C@H](C)CN([C@@H](C)CO)C(=O)c2cc(NS(=O)(=O)c3cn(C)cn3)ccc2O1 | . | . | . | 3[16.7 µM] | . | .
COc1ccc(-c2nsc3c(N4CCCCC4C)ncnc23)cc1 (stereo not drawn) | -21 | ? | 7 | -2 | -15 | .
COc1ccccc1C#Cc1ccc([C@H]2[C@@H](CO)N(C(=O)C3CC3)[C@H]2C#N)cc1 | . | 48 | . | . | . | .
Cc1ccc(-c2cc(C(=O)NCC3CCCO3)no2)cc1 (stereo not drawn) | -6 | . | 0 | -65 | -11 | 1
CCOC(=O)c1c(NC(=O)c2cc3n(n2)C(C(F)(F)F)CC(c2cccs2)N3)sc(C)c1C (stereo not drawn) | 98* | -7 | 23 | 1 | -32 | 1
C[C@H]1CN([C@@H](C)CO)C(=O)c2cc(NC(=O)c3ccncc3)ccc2O[C@@H]1CN(C)C(=O)Nc1cccc2ccccc12 | . | 3 | . | -11[16.7 µM] | . | .
COc1ccc(C(=O)CN2C(=O)c3ccccc3S2(=O)=O)cc1 | -22 | 93* | 35 | 72* | . | .
CCC(=O)Nc1ccc2c(c1)OC[C@H](C)N(CCc1ccccc1)C[C@H](C)[C@H](OC)CN(C)C2=O | . | -11 | . | -7[16.7 µM] | . | .
N/C(Cc1ccc(Cl)c(Cl)c1)=N\OC(=O)c1cccs1 | 1 | . | 29 | -94 | 104* | 22
Cc1nn(C2CCS(=O)(=O)C2)c2nc(C3CC3)cc(C(=O)Nc3ccc(C(N)=O)cc3)c12 (stereo not drawn) | -1 | 6 | 3 | 3 | 13 | 50*
CC1C/C(=C/c2ccncc2)C(=O)/C(=C/c2ccncc2)C1 (stereo not drawn) | -22 | 85* | -15 | 81* | 98* | 0
C[C@H](CO)N1C[C@H](C)[C@@H](CN(C)Cc2ccc(Oc3ccccc3)cc2)Oc2c(NC(=O)Nc3ccccc3)cccc2C1=O | . | -21 | . | -12[16.7 µM] | . | .
CCCCOc1ccc(C(=O)NCCc2ccccc2)cc1 | -5 | -114 | -16 | -64 | 2 | -2
CCN1CCN(c2ccc(S(=O)(=O)N3CCCCC3)cc2NC(=O)c2cccc(Cl)c2)CC1 | -4 | 4 | 2 | i | . | 17
COc1ccc(C(=O)COC(=O)c2cc([N+](=O)[O-])ccc2N2CCOCC2)c(OC)c1 | -3 | -21 | 19 | 11 | + | -3
C[C@@H]1CN([C@H](C)CO)C(=O)CCCn2nncc2CO[C@@H]1CN(C)C(=O)Nc1ccc(C(C)(C)C)cc1 | . | 5 | . | . | . | .
SMILES | Glyco luc inh | PAX8 inh HTS | Arrestin-AP2 inh | HIV Env fusion | PfHsp90 set2 | Rtt109 HAT inh
Cc1noc(C)c1S(=O)(=O)Nc1ccc2c(c1)C(=O)N([C@@H](C)CO)C[C@@H](C)[C@@H](CN(C)C(=O)Nc1ccc3c(c1)OCO3)OCCCC[C@@H](C)O2 | . | . | . | -15[16.7 µM] | . | .
CCCCc1c(-c2ccccc2OC)ncn1Cc1ccc(Cl)cc1 | . | 11 | . | -17 | . | .
Cc1cccc(S(=O)(=O)N2C[C@H](O)COC[C@@H]3O[C@@H](CC(=O)N4CCN(C)CC4)CC[C@H]32)c1 | . | -1 | . | . | . | .
C[C@@H]1CCCCO[C@H](CN(C)CC2CCCCC2)[C@H](C)CN([C@@H](C)CO)C(=O)c2cc(NC(=O)Nc3ccc(F)cc3)ccc2O1 | . | 8 | . | 1[16.7 µM] | . | .
COc1ccc(NC(=O)c2nc3ccccc3s2)cc1 | -18 | -105 | 4 | -45 | 19 | 54*
c1ccc(Sc2ncnc3ccccc23)cc1 | 1 | 23 | -9 | 19 | -7 | 0
C[C@H]1CCCCO[C@H](CN(C)C(=O)Nc2ccc(F)cc2)[C@@H](C)CN([C@@H](C)CO)C(=O)c2cc(NC(=O)Nc3ccc(C(F)(F)F)cc3)ccc2O1 | . | 84* | . | 30[16.7 µM] | . | .
C[C@H]1CCCCO[C@@H](CN(C)Cc2ccccc2)[C@@H](C)CN([C@@H](C)CO)C(=O)c2cc(NC(=O)Nc3ccccc3)ccc2O1 | . | 38 | . | 69*[16.7 µM] | . | .
C[C@@H]1CCCCO[C@H](CN(C)CC2CC2)[C@H](C)CN([C@@H](C)CO)C(=O)c2cc(NC(=O)Nc3ccc(C(F)(F)F)cc3)ccc2O1 | . | 28 | . | -16[16.7 µM] | . | .
O=C(CSc1nc2ccccc2o1)N1CCN(S(=O)(=O)c2ccc3ccccc3c2)CC1 | 0 | 4 | -21 | -29 | 9 | 0
C[C@@H]1CN([C@H](C)CO)C(=O)c2cc(NS(=O)(=O)c3ccc(F)cc3)ccc2O[C@@H](C)CCCCO[C@H]1CN(C)Cc1ccccc1 | . | 77* | . | 3[16.7 µM] | . | .
O=C1NC(=S)S/C1=C\C=C\c1ccc([N+](=O)[O-])o1 | -19 | 48 | 27 | i | 106* | 33
COc1cc(/C=C(\C#N)c2nc3ccccc3s2)ccc1OCC(=O)Nc1ccccc1 | 71* | . | 0 | . | -14 | -1
COc1ccc(-c2ccc3n(c2=O)C[C@@H]2[C@@H](CO)[C@H](C(=O)NC4Cc5ccccc5C4)N[C@H]32)cc1 | . | 66* | . | . | . | .
CC(=O)c1ccc(N2CC(C)(C)C2=O)cc1 | 1 | -16 | -12 | -3 | 18 | -3
Cc1nc(N2CCN(S(=O)(=O)c3ccccc3C#N)CC2)c2c(-c3cccs3)csc2n1 | -4 | 72* | -2 | 19 | -29 | -3
CC1(Cc2ccccc2Cl)C(=O)Nc2cc(-c3ccccc3Cl)ccc21 (stereo not drawn) | -4 | 4 | . | -3 | . | .
COc1ccc(C2=CC3=C(Br)C(=O)C(C)(OC(=O)c4cccs4)C(=O)C3=CO2)cc1 (stereo not drawn) | 2 | -59 | 12 | -3 | 107* | -1
